# Test results published in ChEMBL document CHEMBL5678806, “NMS-P937, an orally available, specific small-molecule polo-like kinase 1 inhibitor with antitumor activity in solid and hematologic malignancies” (Mol Cancer Ther, 2012).
# Legend:
# [1] = target: Serine/threonine-protein kinase Nek6 (Homo sapiens, UniProt Q9HC98); test: Inhibition of NEK6 (unknown origin) in presence of [gamma-33P]ATP
# PC-3 = test: Antiproliferative activity against human PC-3 cells assessed as inhibition of cell growth incubated for 72 hrs by cell-titer glo assay; assay type: functional, cell-based; settings: PC-3, 72 h
# Method in brief: (§1)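 Cells from ATCC or ECACC, kept in supplier-recommended medium with 1% penicillin-streptomycin at 37°C, 5% CO₂. Seeded at 10,000–30,000/cm² (adherent) or 100,000/mL (nonadherent) in medium with 10% fetal calf serum. Dosed after 24 h in duplicate with serial dilutions. Viable cells read by CellTiter-Glo 72 h later. IC50 from sigmoidal fit. At least two independent experiments.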
# COLO-678 = test: Antiproliferative activity against human COLO-678 cells assessed as inhibition of cell growth incubated for 72 hrs by cell-titer glo assay; assay type: functional, cell-based; settings: COLO-678, 72 h
# Method in brief: (§2)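 Cells seeded 10,000–30,000/cm² (adherent) or 100,000/mL (suspension) in medium with 10% fetal calf serum; after 24 h treated in duplicate with serial dilutions for 72 h. Viable cells read by CellTiter-Glo luminescence; IC50 from sigmoidal fit; at least two independent experiments.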
# [2] = target: Inhibitor of nuclear factor kappa-B kinase subunit beta (Homo sapiens) (UniProt O14920); test: Inhibition of N-terminal His6 tagged recombinant full-length human IKKbeta expressed in baculovirus infected Sf21 cells assessed as residual activity at 0.1 uM relative to control
# [3] = Clearance in Sprague-Dawley rat at 10 mg/kg, iv by LC-MS analysis; assay type: ADME, organism-based; settings: in vivo
# HEL = test: Antiproliferative activity against human HEL cells assessed as inhibition of cell growth incubated for 72 hrs by cell-titer glo assay; assay type: functional, cell-based
# Method in brief: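 Cells seeded at 10,000–30,000/cm² (adherent) or 100,000/mL (nonadherent) in medium with 10% fetal calf serum; after 24 h, treated in duplicate with serial dilutions for 72 h. Viable cell number read by CellTiter-Glo luminescence; IC50 from sigmoidal fit; at least two independent experiments.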
# NCI-H358 = test: Antiproliferative activity against human NCI-H358 cells assessed as inhibition of cell growth incubated for 72 hrs by cell-titer glo assay; assay type: functional, cell-based; settings: NCI-H358, 72 h; method in brief: as §1
# [4] = AUC in Sprague-Dawley rat at 10 mg/kg, po by LC-MS analysis; assay type: ADME, organism-based; settings: in vivo
# [5] = target: Serine/threonine-protein kinase 17A (Homo sapiens) (UniProt Q9UEE5); test: Inhibition of N-terminal 6His-tagged recombinant full-length human DRAK1 expressed in baculovirus infected Sf21 cells assessed as residual activity at 0.1 uM relative to control
# DLD-1 = test: Antiproliferative activity against human DLD-1 cells assessed as inhibition of cell growth incubated for 72 hrs by cell-titer glo assay; assay type: functional, cell-based; settings: DLD-1, 72 h; method in brief: as §2
# A-375 = test: Antiproliferative activity against human A-375 cells assessed as inhibition of cell growth incubated for 72 hrs by cell-titer glo assay; assay type: functional, cell-based; settings: A-375, 72 h; method in brief: as §2
# UO-31 = test: Antiproliferative activity against human UO-31 cells assessed as inhibition of cell growth incubated for 72 hrs by cell-titer glo assay; assay type: functional, cell-based; settings: UO-31, 72 h
# [6] = Antiproliferative activity against human A2780 ADR cells assessed as inhibition of cell growth incubated for 72 hrs by cell-titer glo assay; assay type: functional, cell-based; method in brief: as §2
# NALM-6 = test: Antiproliferative activity against human NALM-6 cells assessed as inhibition of cell growth incubated for 72 hrs by cell-titer glo assay; assay type: functional, cell-based; settings: NALM-6, 72 h; method in brief: as §1
# BT-20 = test: Antiproliferative activity against human BT-20 cells assessed as inhibition of cell growth incubated for 72 hrs by cell-titer glo assay; assay type: functional, cell-based; settings: BT-20, 72 h; method in brief: as §2
# CCRF-CEM = test: Antiproliferative activity against human CCRF-CEM cells assessed as inhibition of cell growth incubated for 72 hrs by cell-titer glo assay; assay type: functional, cell-based; method in brief: as §2
# A549 = test: Antiproliferative activity against human A549 cells assessed as inhibition of cell growth incubated for 72 hrs by cell-titer glo assay; assay type: functional, cell-based; settings: A549, 72 h; method in brief: as §2
# A498 = test: Antiproliferative activity against human A498 cells assessed as inhibition of cell growth incubated for 72 hrs by cell-titer glo assay; assay type: functional, cell-based; settings: A498, 72 h; method in brief: as §2
# PANC-1 = test: Antiproliferative activity against human PANC-1 cells assessed as inhibition of cell growth incubated for 72 hrs by cell-titer glo assay; assay type: functional, cell-based; settings: PANC-1, 72 h; method in brief: as §1
# [7] = target: Serine/threonine-protein kinase PAK 3 (Homo sapiens) (UniProt O75914); test: Inhibition of C-terminal 6His-tagged recombinant human full-length PAK3 expressed in baculovirus infected Sf21 cells assessed as residual activity at 1 uM relative to control
# SW480 = test: Antiproliferative activity against human SW480 cells assessed as inhibition of cell growth incubated for 72 hrs by cell-titer glo assay; assay type: functional, cell-based; settings: SW480, 72 h
# [8] = Antiproliferative activity against human TF-1a cells assessed as inhibition of cell growth incubated for 72 hrs by cell-titer glo assay; assay type: functional, cell-based
# CAL-51 = test: Antiproliferative activity against human CAL-51 cells assessed as inhibition of cell growth incubated for 72 hrs by cell-titer glo assay; assay type: functional, cell-based; settings: CAL-51, 72 h; method in brief: as §2
# [9] = target: Serine/threonine-protein kinase D1 (Homo sapiens) (UniProt Q15139); test: Inhibition of N-terminal His6-tagged recombinant full-length human PKCmu expressed in Sf21 cells assessed as residual activity at 1 uM relative to control
# Chain of Serine/threonine-protein kinase D1 (Homo sapiens) (Q15139 whole entry): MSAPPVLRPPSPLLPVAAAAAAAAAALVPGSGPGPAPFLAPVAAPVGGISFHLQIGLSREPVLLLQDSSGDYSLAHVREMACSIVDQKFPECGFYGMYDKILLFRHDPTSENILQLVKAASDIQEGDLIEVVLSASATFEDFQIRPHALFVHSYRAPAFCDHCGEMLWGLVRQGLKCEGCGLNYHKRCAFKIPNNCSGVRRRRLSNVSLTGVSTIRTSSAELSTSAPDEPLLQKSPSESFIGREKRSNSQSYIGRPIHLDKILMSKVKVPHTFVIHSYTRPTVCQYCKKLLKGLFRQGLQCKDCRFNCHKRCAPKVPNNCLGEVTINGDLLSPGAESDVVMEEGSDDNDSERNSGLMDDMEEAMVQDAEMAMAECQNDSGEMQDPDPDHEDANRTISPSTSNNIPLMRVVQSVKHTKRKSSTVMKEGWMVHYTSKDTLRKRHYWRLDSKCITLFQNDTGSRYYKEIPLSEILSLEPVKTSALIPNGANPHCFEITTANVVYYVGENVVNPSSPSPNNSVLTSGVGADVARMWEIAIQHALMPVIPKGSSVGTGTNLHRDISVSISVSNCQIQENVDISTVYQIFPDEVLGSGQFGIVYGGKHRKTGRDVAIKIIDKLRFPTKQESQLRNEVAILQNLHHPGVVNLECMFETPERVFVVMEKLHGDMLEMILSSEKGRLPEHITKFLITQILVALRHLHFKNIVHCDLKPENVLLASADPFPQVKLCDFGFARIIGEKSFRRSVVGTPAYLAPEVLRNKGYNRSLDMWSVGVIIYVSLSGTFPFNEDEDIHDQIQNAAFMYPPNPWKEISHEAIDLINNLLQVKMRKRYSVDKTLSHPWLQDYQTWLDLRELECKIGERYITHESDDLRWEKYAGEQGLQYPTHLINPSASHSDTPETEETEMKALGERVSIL
# Chain of Inhibitor of nuclear factor kappa-B kinase subunit beta (Homo sapiens) (O14920 whole entry): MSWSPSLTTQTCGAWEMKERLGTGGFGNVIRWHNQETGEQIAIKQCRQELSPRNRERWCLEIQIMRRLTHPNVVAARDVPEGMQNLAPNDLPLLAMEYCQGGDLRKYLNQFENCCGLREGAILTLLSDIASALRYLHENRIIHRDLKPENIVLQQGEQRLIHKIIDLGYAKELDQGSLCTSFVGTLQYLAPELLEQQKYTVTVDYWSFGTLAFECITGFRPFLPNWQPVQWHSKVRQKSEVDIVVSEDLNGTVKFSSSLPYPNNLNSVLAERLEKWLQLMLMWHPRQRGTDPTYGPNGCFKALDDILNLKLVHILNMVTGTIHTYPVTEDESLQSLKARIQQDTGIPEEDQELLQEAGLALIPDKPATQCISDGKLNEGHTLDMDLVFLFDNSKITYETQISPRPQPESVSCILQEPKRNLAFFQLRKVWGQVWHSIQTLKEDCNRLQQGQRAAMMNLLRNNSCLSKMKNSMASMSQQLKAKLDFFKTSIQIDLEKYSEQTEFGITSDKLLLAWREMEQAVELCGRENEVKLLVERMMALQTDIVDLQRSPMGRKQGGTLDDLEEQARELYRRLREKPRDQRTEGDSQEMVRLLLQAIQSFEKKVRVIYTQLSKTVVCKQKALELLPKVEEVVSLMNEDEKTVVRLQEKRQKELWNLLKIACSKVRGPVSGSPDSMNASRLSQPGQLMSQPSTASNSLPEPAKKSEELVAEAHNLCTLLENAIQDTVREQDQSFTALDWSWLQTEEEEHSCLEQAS
# Chain of Serine/threonine-protein kinase PAK 3 (Homo sapiens) (O75914 whole entry, looked up): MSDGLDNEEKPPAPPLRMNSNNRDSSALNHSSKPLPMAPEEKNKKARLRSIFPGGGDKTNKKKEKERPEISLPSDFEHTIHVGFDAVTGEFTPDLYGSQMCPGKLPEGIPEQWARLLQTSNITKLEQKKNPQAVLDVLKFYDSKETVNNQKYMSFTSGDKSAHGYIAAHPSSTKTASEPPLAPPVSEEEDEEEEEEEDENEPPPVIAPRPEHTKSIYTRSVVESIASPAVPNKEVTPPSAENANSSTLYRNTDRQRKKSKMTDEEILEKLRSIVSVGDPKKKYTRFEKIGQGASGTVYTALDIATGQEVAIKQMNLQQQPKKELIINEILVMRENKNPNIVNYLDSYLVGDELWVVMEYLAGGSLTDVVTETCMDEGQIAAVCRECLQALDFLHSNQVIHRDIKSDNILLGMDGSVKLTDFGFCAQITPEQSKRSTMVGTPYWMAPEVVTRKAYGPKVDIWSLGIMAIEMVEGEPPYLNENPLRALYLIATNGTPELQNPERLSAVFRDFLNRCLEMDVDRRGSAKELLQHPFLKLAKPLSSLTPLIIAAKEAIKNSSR
# Chain of Serine/threonine-protein kinase 17A (Homo sapiens) (Q9UEE5 whole entry): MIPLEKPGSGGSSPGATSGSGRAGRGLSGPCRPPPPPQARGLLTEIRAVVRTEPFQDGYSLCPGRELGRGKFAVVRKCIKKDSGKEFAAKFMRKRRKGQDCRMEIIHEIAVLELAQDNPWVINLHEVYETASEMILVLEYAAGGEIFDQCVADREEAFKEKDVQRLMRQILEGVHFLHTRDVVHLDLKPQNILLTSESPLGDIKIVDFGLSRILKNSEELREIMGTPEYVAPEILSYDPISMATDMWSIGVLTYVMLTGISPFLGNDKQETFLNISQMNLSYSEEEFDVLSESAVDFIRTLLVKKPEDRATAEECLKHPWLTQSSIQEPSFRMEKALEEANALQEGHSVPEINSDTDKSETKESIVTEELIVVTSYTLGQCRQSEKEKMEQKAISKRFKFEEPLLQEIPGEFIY
# Chain of Serine/threonine-protein kinase Nek6 (Q9HC98 whole entry): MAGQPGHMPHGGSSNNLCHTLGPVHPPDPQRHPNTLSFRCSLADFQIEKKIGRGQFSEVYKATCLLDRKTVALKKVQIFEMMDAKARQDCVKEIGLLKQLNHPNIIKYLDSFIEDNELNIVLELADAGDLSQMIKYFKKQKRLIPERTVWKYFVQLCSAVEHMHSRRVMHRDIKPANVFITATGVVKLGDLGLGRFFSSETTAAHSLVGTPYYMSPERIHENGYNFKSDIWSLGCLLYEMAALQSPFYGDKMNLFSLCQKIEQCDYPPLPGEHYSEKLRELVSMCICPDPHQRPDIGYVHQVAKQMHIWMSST
smiles,measurement,setting,value
CN1CCN(c2ccc(OC(F)(F)F)c(Nc3ncc4c(n3)-c3c(c(C(N)=O)nn3CCO)CC4)c2)CC1 [ONVANSERTIB],IC50,[1],> 10 µM
same,IC50,PC-3,0.152 µM
same,IC50,COLO-678,0.354 µM
same,Activity,[2],122%
same,clearance,[3],1.24 L/h/kg
same,IC50,HEL,0.048 µM
same,IC50,NCI-H358,0.175 µM
same,AUC,[4],46.4 µM·h
same,Activity,[5],58%
same,IC50,DLD-1,0.329 µM
same,IC50,A-375,0.04 µM
same,IC50,UO-31,1.13 µM
same,IC50,[6],0.62 µM
same,IC50,NALM-6,0.061 µM
same,IC50,BT-20,0.093 µM
same,IC50,CCRF-CEM,0.055 µM
same,IC50,A549,0.175 µM
same,IC50,A498,1.07 µM
same,IC50,PANC-1,0.184 µM
same,Activity,[7],90%
same,IC50,SW480,0.618 µM
same,IC50,[8],1.78 µM
same,IC50,CAL-51,0.019 µM
same,Activity,[9],85%
